Assay results reported in ChEMBL document CHEMBL4732207, “Design, Synthesis and Structure-Activity Relationship Studies of Glycosylated Derivatives of Marine Natural Product Lamellarin D” (Eur J Med Chem, 2021).
pIC50: −log10 of the molar value. Converted amounts (≈) assume the structure as drawn. The source made the active and inactive calls. The calls are words filed in the database; no cut-off is given here.

Key:
MDA-MB-231 [1] = assay: Cytotoxicity against human MDA-MB-231 cells assessed as reduction in cell viability incubated for 72 hrs by MTT assay; assay type: functional, cell-based; details: MDA-MB-231, 72 h
Summary of the method: (§1)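 Cells resuspended in DMEM plus 10% FBS and seeded at 5 000 cells/well. They were incubated overnight at 37 °C in 5% CO2, then exposed to serial dilutions for 72 h at 37 °C. Medium was replaced with fresh medium containing 0.5 mg/mL MTT for 4 h, formazan dissolved in DMSO, and A540 read. Proliferation = A540 treated/control ×100%. IC50 is the concentration inhibiting proliferation by 50%.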

A549 = assay: Cytotoxicity against human A549 cells assessed as reduction in cell viability incubated for 72 hrs by MTT assay; assay type: functional, cell-based; details: A549, 72 h; summary of the method: as §1
HepG2 = assay: Cytotoxicity against human HepG2 cells assessed as reduction in cell viability incubated for 72 hrs by MTT assay; assay type: functional, cell-based; details: HepG2, 72 h; summary of the method: as §1
HCT-116 = assay: Cytotoxicity against human HCT-116 cells assessed as reduction in cell viability incubated for 72 hrs by MTT assay; assay type: functional, cell-based; details: HCT-116, 72 h; summary of the method: as §1
[2] = Aqueous solubility of compound in deionized water by HPLC-HRMS analysis; assay type: physicochemical; details: buffer
HGC-27 = assay: Cytotoxicity against human HGC-27 cells assessed as reduction in cell viability incubated for 72 hrs by MTT assay; assay type: functional, cell-based; details: HGC-27, 72 h; summary of the method: as §1
MDA-MB-231 [3] = assay: Induction of cell cycle arrest in human MDA-MB-231 cells assessed as increase in accumulation of G2/M phase incubated for 24 hrs by PI staining based flow cytometry analysis; assay type: functional; details: dose 10-50 nM
Summary of the method: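 MDA-MB-231 cells (5 × 10^5) seeded in six-well plates, cultured overnight at 37 °C, then treated at 10, 20 or 50 nM for 24 h. Lamellarin D was the positive control at 20 and 50 nM. Cells were trypsinized, washed twice in PBS and fixed in 70% ethanol overnight at −20 °C. After washing, cells were stained with propidium iodide. Phase distribution was read by flow cytometry.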

[4] = target: T1, DNA topoisomerase 1 (Homo sapiens) (UniProt P11387); assay: Inhibition of topoisomerase 1 (unknown origin) assessed as reduction in relaxation of supercoiled plasmid pBR322 DNA at 10 uM incubated for 30 mins by agarose gel electrophoresis
T1 sequence (whole entry): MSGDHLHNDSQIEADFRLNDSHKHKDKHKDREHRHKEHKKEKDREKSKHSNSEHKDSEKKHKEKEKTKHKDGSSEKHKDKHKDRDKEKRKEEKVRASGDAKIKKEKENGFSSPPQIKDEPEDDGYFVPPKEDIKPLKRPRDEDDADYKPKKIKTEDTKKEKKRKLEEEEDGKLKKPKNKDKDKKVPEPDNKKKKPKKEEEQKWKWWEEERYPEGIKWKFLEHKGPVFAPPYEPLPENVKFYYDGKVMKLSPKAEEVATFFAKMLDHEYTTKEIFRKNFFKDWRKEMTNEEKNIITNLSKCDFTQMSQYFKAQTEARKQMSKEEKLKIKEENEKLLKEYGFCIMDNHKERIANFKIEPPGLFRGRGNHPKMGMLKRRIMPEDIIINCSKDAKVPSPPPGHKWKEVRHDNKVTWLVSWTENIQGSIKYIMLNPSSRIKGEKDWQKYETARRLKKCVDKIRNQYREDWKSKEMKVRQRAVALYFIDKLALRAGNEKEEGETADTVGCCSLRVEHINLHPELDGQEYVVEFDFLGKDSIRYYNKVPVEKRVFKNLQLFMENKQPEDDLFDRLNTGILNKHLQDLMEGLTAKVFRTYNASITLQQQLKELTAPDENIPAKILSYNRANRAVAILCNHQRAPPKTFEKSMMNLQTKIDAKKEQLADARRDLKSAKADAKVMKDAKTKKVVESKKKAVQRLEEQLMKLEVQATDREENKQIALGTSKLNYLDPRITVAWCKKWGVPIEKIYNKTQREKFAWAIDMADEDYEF
Summary of the method: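 Reaction mix held 10X Topo I buffer, supercoiled pBR322 (250 ng), Topo I (2 U) and compound at 10 µM, incubated 37 °C for 30 min. Stopped with 10% SDS, then proteinase K digestion for 30 min. Products run on 1% agarose without stain, post-stained with 4s Green for 50 min and imaged under UV. Read-out is loss of relaxation.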

MDA-MB-231 [5] = assay: Induction of apoptosis in human MDA-MB-231 cells at 50 nM incubated for 24 hrs by annexin-V-FITC and PI staining based flow cytometry analysis; assay type: functional, cell-based

SMILES	pIC50 (MDA-MB-231 [1])	pIC50 (A549)	pIC50 (HepG2)	pIC50 (HCT-116)	solubility [2]	pIC50 (HGC-27)	Activity (MDA-MB-231 [3])	inhibition [4]	Activity (MDA-MB-231 [5])
COc1cc(-c2c3c4cc(OC)c(O[C@@H]5O[C@H](CO)[C@H](O)[C@H](O)[C@H]5O)cc4oc(=O)c3n3ccc4cc(O)c(OC)cc4c23)ccc1O	7.60	7.70	7.24	7.74	0.12 nM (≈ 0.0794 ng/mL)	7.05	–	–	–
COc1cc(-c2c3c4cc(OC)c(O[C@@H]5O[C@H](CO)[C@@H](O)[C@H]5O)cc4oc(=O)c3n3ccc4cc(O)c(OC)cc4c23)ccc1O	5.57	5.54	6.20	5.94	–	6.06	–	–	–
COc1cc(-c2c3c4cc(OC)c(O)cc4oc(=O)c3n3ccc4cc(O)c(OC)cc4c23)ccc1O [LAMELLARIN D]	7.51	8.40	7.06	7.60	0.56 nM (≈ 0.28 ng/mL)	6.63	Dose-dependent effect	Active	–
COc1cc(-c2c3c4cc(OC)c(O[C@H]5O[C@H](CO)[C@@H](O)[C@H](O)[C@@H]5O)cc4oc(=O)c3n3ccc4cc(O)c(OC)cc4c23)ccc1O	6.50	6.43	6.24	6.69	0.37 nM (≈ 0.245 ng/mL)	6.86	–	–	–
COc1cc(-c2c3c4cc(OC)c(O)cc4oc(=O)c3n3ccc4cc(O[C@@H]5O[C@H](CO)[C@@H](O)[C@H]5O)c(OC)cc4c23)ccc1O	5.29	5.38	6.03	5.89	–	5.91	–	–	–
COc1cc2c(cc1O)oc(=O)c1c2c(-c2ccc(O[C@@H]3O[C@H](CO)[C@@H](O)[C@H]3O)c(OC)c2)c2c3cc(OC)c(O)cc3ccn21	5.68	6.18	6.48	6.21	–	6.65	–	–	–
COc1cc2c(cc1O)oc(=O)c1c2c(-c2ccc(O[C@@H]3O[C@H](CO)[C@@H](O)[C@H](O)[C@H]3O)c(OC)c2)c2c3cc(OC)c(O)cc3ccn21	< 4.30	< 4.30	4.37	4.58	0.41 nM (≈ 0.271 ng/mL)	< 4.30	–	Active	–
COc1cc2c(cc1O)oc(=O)c1c2c(-c2ccc(O[C@H]3O[C@H](CO)[C@@H](O)[C@H](O)[C@@H]3O)c(OC)c2)c2c3cc(OC)c(O)cc3ccn21	< 4.30	< 4.30	< 4.30	< 4.30	0.14 nM (≈ 0.0926 ng/mL)	4.50	–	Active	–
COc1cc(-c2c3c4cc(OC)c(O[C@@H]5O[C@H](CO)[C@@H](O)[C@H](O)[C@H]5O)cc4oc(=O)c3n3ccc4cc(O)c(OC)cc4c23)ccc1O	7.47	8.52	7.82	8.00	2 nM (≈ 1.32 ng/mL)	6.79	Dose-dependent effect	–	Active
COc1cc(-c2c3c4cc(OC)c(O)cc4oc(=O)c3n3ccc4cc(O[C@H]5O[C@H](CO)[C@@H](O)[C@H](O)[C@@H]5O)c(OC)cc4c23)ccc1O	5.70	5.49	5.41	5.85	0.23 nM (≈ 0.152 ng/mL)	6.66	–	–	–
COc1cc2c(ccn3c2c(-c2ccc(O[C@@H]4O[C@H](CO)[C@@H](O)[C@H](O)[C@H]4O)c(OC)c2)c2c4cc(OC)c(O[C@@H]5O[C@H](CO)[C@@H](O)[C@H](O)[C@H]5O)cc4oc(=O)c23)cc1O	5.13	4.79	4.54	5.17	257.55 nM (≈ 212 ng/mL)	5.14	–	Active	–
COc1cc(-c2c3c4cc(OC)c(O)cc4oc(=O)c3n3ccc4cc(O[C@@H]5O[C@H](CO)[C@H](O)[C@H](O)[C@H]5O)c(OC)cc4c23)ccc1O	7.74	7.89	7.32	7.43	235.82 nM (≈ 156 ng/mL)	6.94	–	–	–
COc1cc(-c2c3c4cc(OC)c(O)cc4oc(=O)c3n3ccc4cc(O[C@@H]5O[C@H](CO)[C@@H](O)[C@H](O)[C@H]5O)c(OC)cc4c23)ccc1O	7.49	7.33	7.62	7.85	257.78 nM (≈ 171 ng/mL)	6.94	–	–	–
COc1cc(-c2c3c4cc(OC)c(O[C@@H]5O[C@H](CO)[C@@H](O)[C@H](O)[C@H]5O)cc4oc(=O)c3n3ccc4cc(O[C@@H]5O[C@H](CO)[C@@H](O)[C@H](O)[C@H]5O)c(OC)cc4c23)ccc1O	7.44	7.59	6.93	7.40	182.31 nM (≈ 150 ng/mL)	7.13	–	–	–
COc1cc2c(cc1O)oc(=O)c1c2c(-c2ccc(O[C@@H]3O[C@H](CO)[C@H](O)[C@H](O)[C@H]3O)c(OC)c2)c2c3cc(OC)c(O)cc3ccn21	< 4.30	< 4.30	< 4.30	4.86	0.49 nM (≈ 0.324 ng/mL)	4.78	–	Active	–
COc1cc2c(cc1O)oc(=O)c1c2c(-c2ccc(O[C@@H]3O[C@H](CO)[C@@H](O)[C@H](O)[C@H]3O)c(OC)c2)c2c3cc(OC)c(O[C@@H]4O[C@H](CO)[C@@H](O)[C@H](O)[C@H]4O)cc3ccn21	4.88	4.86	4.40	5.28	96.75 nM (≈ 79.7 ng/mL)	4.57	–	Active	–
